Measured values reported in PubChem BioAssay AID488820 (Broad Institute, 2010).
Calls of active or inactive are those of the source.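 Rule for the calls: active = compounds raising nuclear GFP-tagged hypoxia factor signal, with fitted half-maximal dose at or below the top valid dose; inconclusive = flat response of 30 to 70% activation, or poor curve fit; inactive = the rest, including opposite-direction effects.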

Test system: U2OS HIF1a-GFP, nuclear intensity imaging
Assay: HIF1a nuclear accumulation inducers, dose response, imaging, U2OS HIF1a-GFP, high content, dry powder (AID 488820)
Conditions: not given
How it was run: (§1)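 Material: U2OS cells with GFP-HIF1alpha. Quantity: 2,000 cells/well. Buffer or medium: phenol-red-free medium. Compound: 8-point, 3-fold series. Times: plating 24 h pre-dose, 24 h exposure, 37 °C, 21% O2. Replicates: each dose series tested in duplicate.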

Compound | AC50 [µM]
Cc1ccccc1CNc1nc(-c2ccccn2)nnc1-c1ccccc1 | 2.73
OCCCNc1nc(-c2ccccn2)nnc1-c1ccccc1 | 5.73
c1ccc(-c2nnc(-c3ccccn3)nc2N2CCN(c3ccncc3)CC2)cc1 | 2.68
Cn1c(-c2ccccc2)cnc1Nc1nc(-c2ccccn2)nnc1-c1ccccc1 | 4.31
CN(C)c1nc(-c2ccccn2)nnc1-c1ccccc1 | 2.94
O=C(NCCCO)c1cc(-c2ccccc2)on1 | 6.09
c1ccc(CNc2nc(-c3ccccn3)nnc2-c2ccccc2)cc1 | 3.08
Cc1ccc(CNc2nc(-c3ccccn3)nnc2-c2ccccc2)cc1 | 1.1
Cc1cccc(Nc2nc(-c3ccccn3)nnc2-c2ccccc2)n1 | 2.98
O=C(NCC1CC1)c1cc(-c2ccccc2)on1 | 16.1
c1ccc(-c2nnc(-c3ccccn3)nc2NCC2CC2)cc1 | 3.37
CCCCNC(=O)c1cc(-c2ccccc2)on1 | 6.16
Cc1ccc(Nc2nc(-c3ccccn3)nnc2-c2ccccc2)cn1 | 7.08
c1ccc(-c2cnc(Nc3nc(-c4ccccn4)nnc3-c3ccccc3)s2)cc1 | 17.7
c1ccc(-c2csc(Nc3nc(-c4ccccn4)nnc3-c3ccccc3)n2)cc1 | 10.1
CC(C)(C)CCNc1nc(-c2ccccn2)nnc1-c1ccccc1 | 3.27
Cc1cccc(CNc2nc(-c3ccccn3)nnc2-c2ccccc2)c1 | 0.621
O=C(NCCN1CCOCC1)c1cc(-c2ccccc2)on1 | 6.66
O=C(NCCCn1ccnc1)c1cc(-c2ccccc2)on1 | 8.03
c1ccc(-c2nnc(-c3ccccn3)nc2NCCCN2CCOCC2)cc1 | 2.42
O=C(NCCCCO)c1cc(-c2ccccc2)on1 | 2.1
c1ccc(-c2nnc(-c3ccccn3)nc2N2CCC(N3CCOCC3)CC2)cc1 | 6.51
c1ccc(-c2nnc(Nc3nc(-c4ccccn4)nnc3-c3ccccc3)s2)cc1 | 7.41
c1ccc(-c2nnc(-c3ccccn3)nc2NCC2CCCCC2)cc1 | 0.882
CN1CCN(c2nc(-c3ccccn3)nnc2-c2ccccc2)CC1 | 5.11
c1ccc(-c2nnc(-c3ccccn3)nc2Nc2cnc3ccccc3n2)cc1 | 5.59
O=C(NCCCN1CCOCC1)c1cc(-c2ccccc2)on1 | 18.1
c1ccc(-c2nnc(-c3ccccn3)nc2NCCN2CCOCC2)cc1 | 5.41
C=CCNc1nc(-c2ccccn2)nnc1-c1ccccc1 | 2.7
c1ccc(-c2nnc(-c3ccccn3)nc2Nc2nc3ccccc3s2)cc1 | 5.32

Test system: not listed separately
Assay: as above
Conditions: U2OS HIF1a-GFP, nuclear intensity imaging; at 38 µM (top of the series)
How it was run: as §1

Compound | activation
O=C(c1cc(-c2ccccc2)on1)N1CCN(c2ccncc2)CC1 | 31% (inactive)
O=C(NC1CCc2ccccc2C1)c1cc(-c2ccccc2)on1 (stereo not drawn) | 30.1% (inactive)
O=C(NCCN1CCCCC1)c1cc(-c2ccccc2)on1 | 31.8% (inactive)
Cc1ccc(NC(=O)c2cc(-c3ccccc3)on2)cn1 | 25.1% (inactive)
O=C(c1cc(-c2ccccc2)on1)N1CCC(CO)CC1 | -4.8% (inactive)
CN1CCN(C(=O)c2cc(-c3ccccc3)on2)CC1 | 3.08% (inactive)
Cc1ccccc1CNC(=O)c1cc(-c2ccccc2)on1 | 23% (inactive)
O=C(Nc1nc2ccccc2s1)c1cc(-c2ccccc2)on1 | 12.2% (inactive)
O=C(Nc1nnc(-c2ccccc2)s1)c1cc(-c2ccccc2)on1 | -0.482% (inactive)
O=C(Nc1nc(-c2ccccc2)cs1)c1cc(-c2ccccc2)on1 | 4.03% (inactive)
O=C(c1cc(-c2ccccc2)on1)N1CCC(N2CCOCC2)CC1 | 14.1% (inactive)
O=C(NCc1ccccc1)c1cc(-c2ccccc2)on1 | 15.8% (inactive)
Cn1c(-c2ccccc2)cnc1NC(=O)c1cc(-c2ccccc2)on1 | -4.96% (inactive)
O=C(Nc1ccc2ccccc2n1)c1cc(-c2ccccc2)on1 | -3.83% (inactive)
O=C(NC1Cc2ccccc2C1)c1cc(-c2ccccc2)on1 | 6.89% (inactive)
O=C(c1cc(-c2ccccc2)on1)N1CCc2cccnc21 | -2.04% (inactive)
O=C(Nc1ncc2ccccc2n1)c1cc(-c2ccccc2)on1 | 1.57% (inactive)
Cn1c(NC(=O)c2cc(-c3ccccc3)on2)nc2ccccc21 | -0.56% (inactive)
Cc1cccc(NC(=O)c2cc(-c3ccccc3)on2)n1 | 9.15% (inactive)
O=C(Nc1cn2ccccc2n1)c1cc(-c2ccccc2)on1 | 1.49% (inactive)
O=C(Nc1cnc2ccccc2c1)c1cc(-c2ccccc2)on1 | 5.39% (inactive)
Cc1ccc(CNC(=O)c2cc(-c3ccccc3)on2)cc1 | 12.8% (inactive)
O=C(Nc1ncc(-c2ccccc2)o1)c1cc(-c2ccccc2)on1 | 7.7% (inactive)
O=C(NCC1CCCCC1)c1cc(-c2ccccc2)on1 | 18.3% (inactive)
CN(C)CCNC(=O)c1cc(-c2ccccc2)on1 | 6.65% (inactive)
CC(C)(C)CCNC(=O)c1cc(-c2ccccc2)on1 | 17.6% (inactive)
O=C(c1cc(-c2ccccc2)on1)N1CCC(N2CCCC2)CC1 | 12.8% (inactive)
Cc1cccc(CNC(=O)c2cc(-c3ccccc3)on2)c1 | 11.8% (inactive)
